Experimental data as given in ChEMBL document CHEMBL3286182, “4-aminoquinolone piperidine amides: noncovalent inhibitors of DprE1 with long residence time and potent antimycobacterial activity” (J Med Chem, 2014).
Values after ≈ are worked out from the molar mass of the structure shown. Active and inactive are the calls of the source. No cut-off for these calls is given here.

How the values were obtained:
[1] = Clearance in Wistar rat at 2 mg/kg, iv; assay type: ADME, organism-based; parameters: dose 2 mg/kg, route intravenous; conditions: in vivo
Procedure, shortened: (§1)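 Male Wistar rats given a single dose, 2 mg/kg intravenously or 10 mg/kg orally. Plasma concentration followed over time, n = 2 per compound. Parameters taken from the plasma curves: C0 (iv), Cmax (oral), AUC0−∞, elimination half-life, plasma clearance, Vss and oral bioavailability.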

[2] = Solubility of the compound in 0.1 M phosphate buffer at pH 7.4 after 24 hrs by UV and MS analysis; assay type: physicochemical
Candida albicans = assay: Antimicrobial activity against Candida albicans ARC527 at 100 uM; assay type: functional, organism-based
Procedure, shortened: (§2)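 Nonmycobacterial panel of Candida albicans, Gram-negative and Gram-positive pathogens.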

[3] = tested on: Mycolicibacterium smegmatis; assay: Binding affinity to Mycobacterium smegmatis recombinant DprE1 assessed as residence time
Procedure, shortened: (§3)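 Progress curves (fluorescence vs time) recorded at several inhibitor concentrations with 75 nM Msm DprE1 in the FAD/HRP/Amplex Red coupled assay, pH 8.5, 25 °C. A single-step reversible slow-binding model was fitted globally, with vs and vi fitted per concentration and koff and Kiapp shared. Half-life and residence time were derived from koff.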

[4] = Oral bioavailability in Wistar rat at 10 mg/kg; assay type: ADME, organism-based; conditions: in vivo; procedure, shortened: as §1
[5] = tested on: Mycobacterium tuberculosis; assay: Antimycobacterial activity against Mycobacterium tuberculosis over expressing InhA after 5 days by standard microdilution method; assay type: functional; conditions: 120 h
[6] = Intrinsic clearance in rat cryopreserved hepatocytes assessed per 10^6 cells at 1 uM up to 120 mins by LC-MS/MS analysis; assay type: ADME, cell-based, Hepatocyte; conditions: read-out: CLH
[7] = Permeability of the compound from basolateral to apical side in human Caco2 cells; assay type: ADME, cell-based; conditions: Caco-2, read-out: permeability
[8] = Initial plasma concentration in Wistar rat at 2 mg/kg, iv; assay type: ADME, organism-based; parameters: dose 2 mg/kg, route intravenous; procedure, shortened: as §1
[9] = tested on: Mycolicibacterium smegmatis; assay: Binding affinity to Mycobacterium smegmatis recombinant DprE1 assessed as dissociation constant; procedure, shortened: as §3
Haemophilus influenzae [10] = assay: Antimicrobial activity against Haemophilus influenzae ARC446 at 100 uM; assay type: functional, organism-based; procedure, shortened: as §2
[11] = tested on: Mycobacterium tuberculosis; assay: Bactericidal activity against Mycobacterium tuberculosis H37Rv after 7 days relative to control; assay type: functional
[12] = molecular target: Voltage-gated inwardly rectifying potassium channel KCNH2 (Homo sapiens, UniProt Q12809); assay: Inhibition of human ERG by medium-throughput electrophysiology
Chain of Voltage-gated inwardly rectifying potassium channel KCNH2 (Q12809 whole entry): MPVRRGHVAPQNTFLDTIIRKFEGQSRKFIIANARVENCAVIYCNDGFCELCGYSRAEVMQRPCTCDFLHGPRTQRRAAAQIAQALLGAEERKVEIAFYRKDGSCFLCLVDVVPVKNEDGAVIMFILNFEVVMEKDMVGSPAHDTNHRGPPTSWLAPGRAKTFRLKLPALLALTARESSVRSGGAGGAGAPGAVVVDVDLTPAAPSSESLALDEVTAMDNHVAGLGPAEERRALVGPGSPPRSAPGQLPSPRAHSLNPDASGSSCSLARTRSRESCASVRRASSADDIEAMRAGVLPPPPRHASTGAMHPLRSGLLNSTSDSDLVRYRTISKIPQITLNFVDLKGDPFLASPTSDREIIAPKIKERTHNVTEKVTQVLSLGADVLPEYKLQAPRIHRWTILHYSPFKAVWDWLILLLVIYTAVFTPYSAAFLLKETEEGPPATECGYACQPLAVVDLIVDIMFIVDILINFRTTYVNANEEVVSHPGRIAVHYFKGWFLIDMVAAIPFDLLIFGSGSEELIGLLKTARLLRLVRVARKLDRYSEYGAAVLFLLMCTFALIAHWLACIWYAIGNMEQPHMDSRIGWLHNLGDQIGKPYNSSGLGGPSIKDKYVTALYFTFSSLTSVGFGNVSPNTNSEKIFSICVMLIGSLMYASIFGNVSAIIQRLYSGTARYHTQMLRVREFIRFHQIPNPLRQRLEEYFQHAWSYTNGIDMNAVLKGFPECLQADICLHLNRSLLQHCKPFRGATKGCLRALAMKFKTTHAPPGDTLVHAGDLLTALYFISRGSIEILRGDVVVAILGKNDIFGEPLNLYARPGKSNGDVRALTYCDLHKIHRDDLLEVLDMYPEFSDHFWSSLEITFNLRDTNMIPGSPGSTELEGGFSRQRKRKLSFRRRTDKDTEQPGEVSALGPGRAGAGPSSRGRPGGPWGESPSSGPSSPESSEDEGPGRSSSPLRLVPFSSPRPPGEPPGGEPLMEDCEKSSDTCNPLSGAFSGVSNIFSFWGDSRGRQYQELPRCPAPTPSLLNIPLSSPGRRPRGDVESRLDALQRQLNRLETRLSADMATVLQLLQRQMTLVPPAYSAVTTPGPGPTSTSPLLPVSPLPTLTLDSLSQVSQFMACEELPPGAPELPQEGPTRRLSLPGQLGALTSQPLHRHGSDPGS

Pseudomonas aeruginosa [13] = assay: Antimicrobial activity against Pseudomonas aeruginosa ARC546 at 100 uM; assay type: functional, organism-based; procedure, shortened: as §2
[14] = Elimination half life in Wistar rat at 10 mg/kg, po; assay type: ADME, organism-based; parameters: dose 10 mg/kg, route oral; conditions: in vivo, read-out: beta t1/2 (converted); procedure, shortened: as §1
[15] = Cmax in Wistar rat at 10 mg/kg, po; assay type: ADME, organism-based; parameters: dose 10 mg/kg, route oral; conditions: in vivo; procedure, shortened: as §1
[16] = AUC (0 to infinity) in Wistar rat at 10 mg/kg, po; assay type: ADME, organism-based; parameters: time infinity, dose 10 mg/kg, route oral; conditions: plasma; procedure, shortened: as §1
Klebsiella pneumoniae = assay: Antimicrobial activity against Klebsiella pneumoniae ARC1865 at 100 uM; assay type: functional, organism-based; procedure, shortened: as §2
[17] = Permeability of the compound from apical to basolateral side in human Caco2 cells; assay type: ADME, cell-based; conditions: Caco-2, read-out: permeability
[18] = tested on: Mycobacterium tuberculosis; assay: Antimycobacterial activity against Mycobacterium tuberculosis over expressing DprE1 after 5 days by standard microdilution method; assay type: functional; conditions: 120 h
[19] = tested on: Mycolicibacterium smegmatis; assay: Ratio of IC50 for Mycobacterium smegmatis DprE1 Y321H mutant to IC50 for Mycobacterium smegmatis recombinant wild type DprE1
Procedure, shortened: (§4)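 Recombinant M. smegmatis DprE1 (thioredoxin-6His fusion), wild type or Y321H, 75 nM. Enzyme was preincubated 30 min in FAD assay mix: 50 mM glycylglycine pH 8.5, 200 mM potassium glutamate, 10 μM FAD, 0.002% Brij-35, 2% DMSO. Reaction was started with 300 μM farnesylphosphoryl-β-D-ribofuranose, 0.01 mg/mL HRP and 50 μM amplex red at 25 °C.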

[20] = Volume of distribution at steady state in Wistar rat at 2 mg/kg, iv; assay type: ADME, organism-based; parameters: dose 2 mg/kg, route intravenous; conditions: in vivo, read-out: Vdss; procedure, shortened: as §1
[21] = AUC (0 to infinity) in Wistar rat at 2 mg/kg, iv; assay type: ADME, organism-based; parameters: dose 2 mg/kg, route intravenous, time infinity; conditions: plasma; procedure, shortened: as §1
[22] = tested on: Mycolicibacterium smegmatis; assay: Binding affinity to Mycobacterium smegmatis recombinant DprE1 assessed as half life; procedure, shortened: as §3
[23] = tested on: Mycolicibacterium smegmatis; assay: Antimicrobial activity against Mycobacterium smegmatis mc2155 at 100 uM; assay type: functional, organism-based; conditions: str. MC2 155
[24] = tested on: Mycobacterium tuberculosis; assay: Antimycobacterial activity against Mycobacterium tuberculosis over expressing TopA after 5 days by standard microdilution method; assay type: functional; conditions: 120 h
[25] = tested on: Mycolicibacterium smegmatis; assay: Antimicrobial activity against Mycobacterium smegmatis ATCC 607 at 100 uM; assay type: functional, organism-based
[26] = Intrinsic clearance in human liver microsomes at 1 uM up to 30 mins by LC-MS/MS analysis; assay type: ADME; conditions: read-out: CLH
[27] = tested on: Mycobacterium tuberculosis; assay: Antimycobacterial activity against Mycobacterium tuberculosis H37Rv under hypoxic condition after 6 days by resazurin assay; assay type: functional; conditions: 144 h
Escherichia coli [28] = assay: Antimicrobial activity against Escherichia coli ARC524 at 100 uM; assay type: functional, organism-based; procedure, shortened: as §2
[29] = Octanol-water partition coefficient, log D of the compound by shake-flask method; assay type: physicochemical
Haemophilus influenzae [30] = assay: Antimicrobial activity against Haemophilus influenzae ARC158 at 100 uM; assay type: functional, organism-based; procedure, shortened: as §2
[31] = tested on: Mycobacterium tuberculosis; assay: Antimycobacterial activity against Mycobacterium tuberculosis H37Rv after 5 days by standard microdilution method; assay type: functional; conditions: 120 h
Pseudomonas aeruginosa [32] = assay: Antimicrobial activity against Pseudomonas aeruginosa ARC545 at 100 uM; assay type: functional, organism-based; procedure, shortened: as §2
Escherichia coli [33] = assay: Antimicrobial activity against Escherichia coli ARC523 at 100 uM; assay type: functional, organism-based; procedure, shortened: as §2
[34] = Cytotoxicity against human A549 cells after 72 hrs by resazurin based fluorescence assay; assay type: cell-based; conditions: read-out: MIC
Procedure, shortened: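 Cytotoxicity read as MMIC, the MIC on the A549 cell line.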

[35] = Inhibition of Mycobacterium smegmatis recombinant DprE1 using farnesylphosphoryl-beta-D-ribofuranose as substrate assessed as conversion of amplex red to resorufin after 30 mins; parameters: species or system Mycolicibacterium smegmatis
Procedure, shortened: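 Msm DprE1 (thioredoxin-6His fusion of Msm Rv3790) at 75 nM, preincubated 30 min with 10 μM FAD. Buffer: 50 mM glycylglycine pH 8.5, 200 mM potassium glutamate, 0.002% Brij-35, 2% DMSO, 25 °C. Started with 300 μM farnesylphosphoryl-β-D-ribofuranose, 0.01 mg/mL HRP and 50 μM Amplex Red.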

Streptococcus pneumoniae = assay: Antimicrobial activity against Streptococcus pneumoniae ARC548 at 100 uM; assay type: functional, organism-based; procedure, shortened: as §2
[36] = tested on: Mycobacterium tuberculosis; assay: Antimycobacterial activity against Mycobacterium tuberculosis H37Rv at >MIC after 21 to 28 days; assay type: functional
[37] = Inhibition of Mycobacterium smegmatis DprE1 Y321H mutant using farnesylphosphoryl-beta-D-ribofuranose as substrate assessed as conversion of amplex red to resorufin after 30 mins; parameters: species or system Mycolicibacterium smegmatis; procedure, shortened: as §4
[38] = Fraction unbound in human plasma at 20 uM after 18 hrs by equilibrium dialysis method; assay type: ADME, cell-free
Staphylococcus aureus = assay: Antimicrobial activity against Staphylococcus aureus ARC517 at 100 uM; assay type: functional, organism-based; procedure, shortened: as §2
[39] = Elimination half life in Wistar rat at 2 mg/kg, iv; assay type: ADME, organism-based; parameters: dose 2 mg/kg, route intravenous; conditions: in vivo, read-out: beta t1/2 (converted); procedure, shortened: as §1
[40] = tested on: Mycobacterium tuberculosis; assay: Antimycobacterial activity against Mycobacterium tuberculosis over expressing PimA after 5 days by standard microdilution method; assay type: functional; conditions: 120 h
[41] = tested on: Mycobacterium tuberculosis; assay: Bactericidal activity against Mycobacterium tuberculosis H37Rv after 3 days relative to control; assay type: functional

Question: For `Cn1ncc(C(=O)N2CCC(Nc3cc(=O)[nH]c4cc(F)c(F)cc34)CC2)c1Cl`, which clearance [1] is on record?
Answer: Its clearance is 34.4 mL/min/kg.

Question: And the solubility at 24 h [2]?
Answer: The solubility at 24 h was 26 µM (≈ 11 µg/mL).

Question: What about the Activity (Candida albicans) of the same compound?
Answer: Its Activity is “inactive”.

Question: What about the TIME [3] of the same compound?
Answer: The TIME was 2.53 h.

Question: What about the bioavailability [4] of the same compound?
Answer: Its bioavailability is 0.3%.

Question: And the MIC [5]?
Answer: The MIC was 0.4 µM (≈ 0.169 µg/mL).

Question: And the hepatocyte CLint at 1 µM [6]?
Answer: Its hepatocyte CLint at 1 µM is 2.4 µL/min/1e6 cells.

Question: What about the Papp B→A [7] of the same compound?
Answer: Its Papp B→A is 11 ×10⁻⁶ cm/s.

Question: What about the C0 [8] of the same compound?
Answer: The C0 was 4900 nM.

Question: What about the Kdiss [9] of the same compound?
Answer: Its Kdiss is 0.00011 s⁻¹.

Question: What about the Activity (Haemophilus influenzae [10]) of the same compound?
Answer: Its Activity is “inactive”.

Question: And the LCK [11]?
Answer: Its LCK is 4.

Question: And the IC50 [12]?
Answer: The IC50 was over 100 µM.

Question: What about the Activity (Pseudomonas aeruginosa [13]) of the same compound?
Answer: Its Activity is “inactive”.

Question: And the half-life [14]?
Answer: Its half-life is 1.1 h.

Question: What about the Cmax [15] of the same compound?
Answer: The Cmax was 20 nM.

Question: And the AUC(0-inf) [16]?
Answer: The AUC(0-inf) was 0.04 µM·h.

Question: What about the Activity (Klebsiella pneumoniae) of the same compound?
Answer: The Activity was “inactive”.

Question: What about the Papp A→B [17] of the same compound?
Answer: Its Papp A→B is 0.2 ×10⁻⁶ cm/s.

Question: What about the MIC [18] of the same compound?
Answer: Its MIC is over 50 µM.

Question: What about the fold change (FC) [19] of the same compound?
Answer: The fold change (FC) was over 143.

Question: What about the Vd [20] of the same compound?
Answer: The Vd was 0.9 L/kg.

Question: What about the AUC(0-inf) [21] of the same compound?
Answer: The AUC(0-inf) was 1.2 µM·h.

Question: What about the T1/2 [22] of the same compound?
Answer: Its T1/2 is 1.75 h.

Question: And the Activity [23]?
Answer: Its Activity is “inactive”.

Question: And the MIC [24]?
Answer: The MIC was 0.4 µM (≈ 0.169 µg/mL).

Question: What about the Activity [25] of the same compound?
Answer: The Activity was “inactive”.

Question: What about the microsomal CLint at 1 µM [26] of the same compound?
Answer: The microsomal CLint at 1 µM was 12.5 µL/min/mg.

Question: And the IC80 [27]?
Answer: Its IC80 is over 100 µM.

Question: What about the Activity (Escherichia coli [28]) of the same compound?
Answer: Its Activity is “inactive”.

Question: And the logD [29]?
Answer: Its logD is 2.2.

Question: What about the Activity (Haemophilus influenzae [30]) of the same compound?
Answer: The Activity was “inactive”.

Question: What about the MIC [31] of the same compound?
Answer: Its MIC is 0.4 µM (≈ 0.169 µg/mL).

Question: What about the Activity (Pseudomonas aeruginosa [32]) of the same compound?
Answer: The Activity was “inactive”.

Question: What about the Activity (Escherichia coli [33]) of the same compound?
Answer: Its Activity is “inactive”.

Question: What about the MCC at 72 h [34] of the same compound?
Answer: Its MCC at 72 h is over 100 µM.

Question: And the IC50 [35]?
Answer: The IC50 was 0.006 µM.

Question: What about the Activity (Streptococcus pneumoniae) of the same compound?
Answer: The Activity was “inactive”.

Question: And the MBC [36]?
Answer: Its MBC is 0.8 µM (≈ 0.337 µg/mL).

Question: What about the IC50 [37] of the same compound?
Answer: Its IC50 is over 10 µM.

Question: What about the fraction unbound at 18 h, 20 µM [38] of the same compound?
Answer: Its fraction unbound at 18 h, 20 µM is 0.4.

Question: And the Activity (Staphylococcus aureus)?
Answer: Its Activity is “inactive”.

Question: And the half-life [39]?
Answer: Its half-life is 0.5 h.

Question: What about the MIC [40] of the same compound?
Answer: Its MIC is 0.4 µM (≈ 0.169 µg/mL).

Question: And the LCK [41]?
Answer: The LCK was 3.
